# CTSL1 counter = counter-screen for PFM18AAP inhibitors: inhibitors of F. hepatica cathepsin L1. 300,000 compounds, 0.49% hits. AID 1906. recombinant F. hepatica cathepsin L1, Z-Leu-Arg-MCA fluorescence. inhibition, % at 5.96 µM;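 active means inhibition above the mean of all tested compounds plus 3 SD, set per screening campaign, cut at about 17% in these data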
# EBNA-1 inh = blocks EBNA-1 binding to DNA | inhibition, % at 14.8 µM | 300,000 compounds, 0.34% hits | AID 1950 | EBNA-1 DNA binding, fluorescence polarization; in the data active means inhibition above about 28%
# ZTA DNA inh = ZTA (EBV) inhibition in EBNA-1 counter-screen | inhibition, % at 11 µM | 320,000 compounds, 0.15% hits | ZTA-DNA binding, fluorescence polarization | P03206 | AID 2234; in the data active means inhibition above about 33%
# Target sequence (P03206 whole entry, looked up): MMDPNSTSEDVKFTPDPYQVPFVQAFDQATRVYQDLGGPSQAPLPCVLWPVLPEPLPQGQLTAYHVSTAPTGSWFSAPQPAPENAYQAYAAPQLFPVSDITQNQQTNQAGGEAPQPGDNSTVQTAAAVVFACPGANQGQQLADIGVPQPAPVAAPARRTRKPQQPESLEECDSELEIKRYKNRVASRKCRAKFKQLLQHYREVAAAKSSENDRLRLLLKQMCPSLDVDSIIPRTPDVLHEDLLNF
# NS3 helicase inh = inhibitors of Hepatitis C virus NS3 helicase; NS3 helicase DNA unwinding, Cy5 molecular beacon fluorescence; inhibition, % at 10.9 µM; 290,000 compounds, 0.56% hits; AID 1800;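 active means inhibition above the mean of all tested compounds plus 3 SD, set per campaign, cut at about 35% in these data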
#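 System: HCV NS3 helicase fragment; control set: DMSO and thioflavine S; technique: Cy5 fluorescence at 0 and 60 min, beacon hairpin quenching; reagent: beacon DNA duplex substrate plus ATP; replicates: singlicate; schedule: 1 h reaction at 25 °C, ATP-initiated; medium: MOPS buffer pH 6.5 with MgCl2, DTT, Tween20, BSA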
# Hits are given with their value; i = inactive; nt = no result shown. Only some compounds are listed: those with a hit (about 1.4% of all), similar ones and a draw of the others.
SMILES,CTSL1 counter,EBNA-1 inh,ZTA DNA inh,NS3 helicase inh
COC(=O)c1ccc2c(c1O)C(=O)c1ccccc1C2=O,26,i,i,i
O=C(CCN1C(=O)C2C3C=CC(C3)C2C1=O)NCC1CCCO1 (centres undefined),i,i,i,i
O=C(N/N=C/c1cc([N+](=O)[O-])ccc1O)C1CC1,i,i,i,i
O=C(COc1coc(CN2CCc3ccccc32)cc1=O)N1CCCCC1,21.5,i,i,nt
CC1(C)CN=c2s/c(=C\c3ccc(Cl)cc3)c(=O)n2C1,i,i,i,i
O=c1ccc2cc(S(=O)(=O)N3CCN(c4ccccc4)CC3)ccc2[nH]1,i,i,i,i
CCOC(=O)C(Cc1ccccc1)NC(=O)Cn1nnc(-c2ccccc2)n1 (centres undefined),i,i,i,i
COc1cc(OC)c(/C=N/NC(N)=S)cc1Br,74.5,i,i,i
O=C1/C(=C\c2ccc(O)cc2)SC(=S)N1Cc1ccccc1,i,i,i,i
COc1cc(OC)cc(C(=O)NCc2cccnc2)c1,19,i,i,i
COc1ccc(OC)c(Nc2cc3ccccc3c(=O)[nH]2)c1,70,i,i,nt
Cc1ccccc1CC(=O)Nc1cc(C(C)(C)C)on1,i,i,i,i
O=C(O)c1nnn(-c2ccc(F)cc2F)c1-c1ccccc1,i,i,i,i
COc1ccc(/C=C2\Oc3cc(OC(=O)N4CCOCC4)ccc3C2=O)cc1,i,i,i,i
CC1(C)CC(=O)C(C2C3=C(CC(C)(C)CC3=O)Oc3ccccc32)=C(O)C1 (centres undefined),17.3,i,i,i
CCC(C)C(NC(=O)OC(C)(C)C)C(=O)NCc1ccco1 (centres undefined),20.0,i,i,i
Cc1c(C(=O)Nc2ccc(S(=O)(=O)Nc3ncccn3)cc2)oc2ccc(Cl)cc12,i,i,i,i
CC(C)(C)c1ccc(C(=O)Nc2ccccc2C(=O)NCCN2CCOCC2)cc1,i,i,i,i
CCN(CC)c1ccc(C(=O)NNC(=O)CCl)cc1,58,i,i,i
N#Cc1ccsc1NC(=O)COC(=O)c1ccc(NC(N)=O)cc1,i,i,i,i
CC1=NN(c2ccccc2)C(=O)C1N=Nc1ccc(S(N)(=O)=O)cc1 (centres undefined),19.5,i,i,i
CC(C)(C)NC(=O)NC(=O)COC(=O)CNC(=O)c1cccc(F)c1,i,i,i,i
CC(=O)C1=C(C)OC2(O)c3ccccc3C(=O)C12O (centres undefined),51.2,i,i,i
COc1ccc(N=Cc2nc(-c3ccccc3)oc2OC(=O)c2ccccc2)cc1,22,i,i,i
COc1cccc(C(C[N+](=O)[O-])c2c(C)[nH]n(-c3ccccc3)c2=O)c1 (centres undefined),101,i,i,i
SMILES,CTSL1 counter,EBNA-1 inh,ZTA DNA inh,NS3 helicase inh
CCOC(=O)N1C2=NC(C(=O)OC)=C(C(=O)OC)[C@@H]3Nc4ccccc4[C@]23C[C@H]1C(=O)OC,i,i,i,nt
CCOC(=O)c1sc(NC(=O)c2ccncc2)c(C#N)c1C,19,i,i,i
COc1cc(NC(=O)CCc2nnc3ccc(N4CCN(c5cccc(OC)c5)CC4)nn23)cc(OC)c1,66,i,i,i
COc1ccc2c(c1)C(C1=C(O)CC(C)(C)CC1=O)C1=C(CC(C)(C)CC1=O)O2 (centres undefined),i,i,i,i
CC(=O)NNC(=O)c1sc(=S)n2c1[nH]c(=O)c1sccc12,i,i,i,i
CCOC(CNC(=O)c1cccc([N+](=O)[O-])c1)OCC,38,i,i,i
O=C(CNC(=O)c1ccc(Oc2ccccc2)cc1)OC1CCCCC1=O (centres undefined),19.3,i,i,i
Cc1cccc(C(=O)NCC(=O)OCC(=O)N(C)CC(=O)Nc2ccc(F)cc2)c1,40,i,i,nt
Cc1[nH]n(-c2ccccc2)c(=O)c1C(C[N+](=O)[O-])c1ccc(Br)cc1 (centres undefined),i,i,i,i
O=C1NC(c2ccccc2)=NC1(NS(=O)(=O)c1ccc(Cl)cc1)C(F)(F)F (centres undefined),i,i,i,i
FC(F)(F)c1nnc2ccc(Sc3ccccn3)nn12,i,i,i,i
CCCN(C(=O)CCCSc1nc2ccccc2[nH]1)c1c(N)n(Cc2ccccc2)c(=O)[nH]c1=O,19.0,i,i,nt
CC(=O)N(CCC(c1ccccc1)c1ccco1)Cc1cccs1 (centres undefined),21.9,i,i,i
O=C(NC1CC2CCCC(C1)N2C(=O)Nc1cccc(F)c1)C1CC1 (centres undefined),i,i,i,i
CC(=O)Nc1ccccc1NS(=O)(=O)c1cccc([N+](=O)[O-])c1,19.0,i,i,i

# Screening results: PubChem, The Scripps Research Institute Molecular Screening Center
